Laboratory results: ChEMBL document CHEMBL3091413, “Fine molecular tuning at position 4 of 2H-chromen-2-one derivatives in the search of potent and selective monoamine oxidase B inhibitors” (Eur J Med Chem, 2013)

Columns and labels:
[1] = target: T1, MAO-A (amine oxidase [flavin-containing] A) (Rattus norvegicus, UniProt P21396); experiment: Inhibition of Sprague-Dawley rat MAO-A using Kynuramine as substrate assessed as formation of 4-hydroxyquinoline at 10 uM preincubated for 5 mins prior to substrate addition measured for 5 mins by spectrophotometry; details: rat MAO-A enzyme preparation, probe kynuramine
T1 sequence (P21396 whole entry): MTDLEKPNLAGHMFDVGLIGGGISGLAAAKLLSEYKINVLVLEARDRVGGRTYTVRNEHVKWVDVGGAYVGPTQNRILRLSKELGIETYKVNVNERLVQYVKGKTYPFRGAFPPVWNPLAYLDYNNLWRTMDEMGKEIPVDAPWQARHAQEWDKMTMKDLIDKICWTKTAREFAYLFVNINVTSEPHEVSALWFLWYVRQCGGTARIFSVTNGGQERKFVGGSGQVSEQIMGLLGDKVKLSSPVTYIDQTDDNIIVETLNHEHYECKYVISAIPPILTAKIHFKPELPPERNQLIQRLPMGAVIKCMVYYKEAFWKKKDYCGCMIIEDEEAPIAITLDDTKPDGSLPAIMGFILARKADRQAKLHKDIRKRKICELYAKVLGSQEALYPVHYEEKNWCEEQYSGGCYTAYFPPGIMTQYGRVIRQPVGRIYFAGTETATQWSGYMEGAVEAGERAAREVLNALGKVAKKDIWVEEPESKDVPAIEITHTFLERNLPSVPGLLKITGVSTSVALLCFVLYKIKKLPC

[2] = target: T2, Amine oxidase [flavin-containing] B (Rattus norvegicus, UniProt P19643); experiment: Inhibition of Sprague-Dawley rat MAO-B using Kynuramine as substrate assessed as formation of 4-hydroxyquinoline preincubated for 5 mins prior to substrate addition measured for 5 mins by spectrophotometry
T2 sequence (P19643 whole entry): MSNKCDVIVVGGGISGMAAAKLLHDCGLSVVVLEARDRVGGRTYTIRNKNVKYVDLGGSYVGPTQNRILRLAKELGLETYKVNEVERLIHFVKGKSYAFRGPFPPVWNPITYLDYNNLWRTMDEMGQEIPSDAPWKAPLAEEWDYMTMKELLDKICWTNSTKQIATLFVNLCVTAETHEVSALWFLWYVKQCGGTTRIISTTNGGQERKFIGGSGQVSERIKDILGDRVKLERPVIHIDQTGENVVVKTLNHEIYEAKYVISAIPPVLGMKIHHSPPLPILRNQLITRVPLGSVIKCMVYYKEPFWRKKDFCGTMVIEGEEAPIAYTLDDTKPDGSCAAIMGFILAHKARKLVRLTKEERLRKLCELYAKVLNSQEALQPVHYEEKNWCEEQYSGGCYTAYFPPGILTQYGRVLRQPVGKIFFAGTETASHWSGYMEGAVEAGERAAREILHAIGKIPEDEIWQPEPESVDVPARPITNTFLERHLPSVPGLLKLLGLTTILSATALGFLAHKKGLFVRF

[3] = target: T3, Amine oxidase [flavin-containing] A (Rattus norvegicus, UniProt P21396); experiment: Inhibition of Sprague-Dawley rat MAO-A using Kynuramine as substrate assessed as formation of 4-hydroxyquinoline preincubated for 5 mins prior to substrate addition measured for 5 mins by spectrophotometry
T3 sequence (P21396 whole entry): T1 sequence (P21396 whole entry)
In short: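 Enzyme source: crude brain mitochondrial fraction from male Sprague-Dawley rats (200-250 g), decapitated. Brains were washed in ice-cold isotonic Na2HPO4/KH2PO4 buffer (pH 7.40) with sucrose, fractionated by differential centrifugation, and stored at -40 °C in isotonic phosphate buffer (pH 7.4) with KCl. Kynuramine oxidation to 4-hydroxyquinoline was monitored spectrophotometrically. Values are the mean of two or three independent experiments.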

Rattus norvegicus = organism: Rattus norvegicus; experiment: Selectivity ratio for Sprague-Dawley rat MAO-B to Sprague-Dawley rat MAO-A
In short: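 Selectivity index is pIC50 MAO-B minus pIC50 MAO-A (ΔpIC50), from the rat brain mitochondrial kynuramine assay.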

| Compound | inhibition at 5 min, 10 µM [1] [%] | IC50 ([2]; read-out: pIC50 (converted)) [nM] | IC50 [3] [nM] | Selectivity ratio (Rattus norvegicus) | IC50 ([2]; read-out: IC50) [nM] |
| --- | --- | --- | --- | --- | --- |
| N#CCOc1cc(=O)oc2cc(OCc3cccc(Cl)c3)ccc12 | 17 | 45.7 |  |  |  |
| CNc1cc(=O)oc2cc(OCc3cccc(Cl)c3)ccc12 |  | 8.71 | 4070 |  |  |
| O=c1cc(O)c2ccc(OCc3cccc(Br)c3)cc2o1 | 0 | 490 |  |  |  |
| O=c1cc(O)c2ccc(OCc3ccccc3)cc2o1 | 2 | 9120 |  |  |  |
| O=c1cc(O)c2ccc(OCc3cccc(F)c3)cc2o1 | 0 | 2090 |  |  |  |
| NC(=O)COc1cc(=O)oc2cc(OCc3cccc(Cl)c3)ccc12 |  | 3.31 | 24000 | 7240 | 3.1 |
| O=C(O)COc1cc(=O)oc2cc(OCc3cccc(Cl)c3)ccc12 | 0 |  |  |  |  |
| CN(C)C(=O)Cc1cc(=O)oc2cc(OCc3cccc(Cl)c3)ccc12 | 0 |  |  |  |  |
| CC(=O)COc1cc(=O)oc2cc(OCc3cccc(Cl)c3)ccc12 | 22 | 26.9 |  |  |  |
| COc1cc(=O)oc2cc(OCc3cccc(Cl)c3)ccc12 |  | 7.76 | 11700 |  |  |
| CC(=O)Nc1cc(=O)oc2cc(OCc3cccc(Cl)c3)ccc12 |  | 38.9 | 282 |  |  |
| Nc1cc(=O)oc2cc(OCc3cccc(Cl)c3)ccc12 |  | 47.9 | 4170 |  |  |
| O=c1cc(CCl)c2ccc(OCc3cccc(Cl)c3)cc2o1 | 21 | 43.7 |  |  |  |
| O=C(O)c1cc(=O)oc2cc(OCc3cccc(Cl)c3)ccc12 | 0 |  |  |  |  |
| CCc1cc(=O)oc2cc(OCc3cccc(Cl)c3)ccc12 | 48 | 28.8 |  |  |  |
| O=c1cc(/C=N/O)c2ccc(OCc3cccc(Cl)c3)cc2o1 | 48 | 219 |  |  |  |
| O=c1cc(Nc2ccccc2)c2ccc(OCc3cccc(Cl)c3)cc2o1 | 0 | 9770 |  |  |  |
| NC(=O)COc1cc(=O)oc2cc(OCc3cccc(Br)c3)ccc12 |  | 8.91 | 8910 |  |  |
| O=Cc1cc(=O)oc2cc(OCc3cccc(Cl)c3)ccc12 | 14 | 52.5 |  |  |  |
| CCNc1cc(=O)oc2cc(OCc3cccc(Cl)c3)ccc12 |  | 28.2 | 9330 |  |  |
| O=C(COc1cc(=O)oc2cc(OCc3cccc(Cl)c3)ccc12)N1CCCCC1 | 9 | 38900 |  |  |  |

| Compound | inhibition at 5 min, 10 µM [1] [%] | IC50 ([2]; read-out: pIC50 (converted)) [nM] | IC50 [3] [nM] | Selectivity ratio (Rattus norvegicus) | IC50 ([2]; read-out: IC50) [nM] |
| --- | --- | --- | --- | --- | --- |
| CNC(=O)COc1cc(=O)oc2cc(OCc3cccc(Cl)c3)ccc12 | 11 | 33.9 |  |  |  |
| CCOc1cc(=O)oc2cc(OCc3cccc(Br)c3)ccc12 | 2.5 | 126 |  |  |  |
| N#Cc1cc(=O)oc2cc(OCc3cccc(Cl)c3)ccc12 | 23 | 102 |  |  |  |
| O=c1cc(CN2CCOCC2)c2ccc(OCc3cccc(Cl)c3)cc2o1 | 11 | 2290 |  |  |  |
| COc1cc(=O)oc2cc(OCc3cccc(F)c3)ccc12 | 49 | 36.3 |  |  |  |
| CN(C)C(=O)COc1cc(=O)oc2cc(OCc3cccc(Cl)c3)ccc12 | 10 | 501 |  |  |  |
| CCCOc1cc(=O)oc2cc(OCc3cccc(Br)c3)ccc12 | 0 | 74.1 |  |  |  |
| CCNC(=O)Nc1cc(=O)oc2cc(OCc3cccc(Cl)c3)ccc12 | 0 |  |  |  |  |
| CCOc1cc(=O)oc2cc(OCc3cccc(F)c3)ccc12 | 25 | 263 |  |  |  |
| CC(=O)c1cc(=O)oc2cc(OCc3cccc(Cl)c3)ccc12 | 0 | 39.8 |  |  |  |
| O=c1cc(CCl)c2ccc(OCc3cccc(Br)c3)cc2o1 | 28 | 209 |  |  |  |
| CC(O)c1cc(=O)oc2cc(OCc3cccc(Cl)c3)ccc12 (centres undefined) | 22 | 77.6 |  |  |  |
| O=C(COc1cc(=O)oc2cc(OCc3cccc(Cl)c3)ccc12)N1CCOCC1 | 3.2 | 12900 |  |  |  |
| CCOC(=O)COc1cc(=O)oc2cc(OCc3cccc(Cl)c3)ccc12 | 0 | 1820 |  |  |  |
| NC(=O)c1cc(=O)oc2cc(OCc3cccc(Cl)c3)ccc12 | 14 | 234 |  |  |  |
| CC(C)Nc1cc(=O)oc2cc(OCc3cccc(Cl)c3)ccc12 | 0 | 7760 |  |  |  |
| CCOc1cc(=O)oc2cc(OCc3ccccc3)ccc12 | 0 | 759 |  |  |  |
| O=c1cc(CO)c2ccc(OCc3cccc(Br)c3)cc2o1 | 49 | 14.1 |  |  |  |
| O=c1cc(C(F)(F)F)c2ccc(OCc3cccc(Cl)c3)cc2o1 | 16 | 871 |  |  |  |
| CCOC(=O)Nc1cc(=O)oc2cc(OCc3cccc(Cl)c3)ccc12 | 21 | 589 |  |  |  |
| COCOc1cc(=O)oc2cc(OCc3cccc(Cl)c3)ccc12 | 23 | 100 |  |  |  |

| Compound | inhibition at 5 min, 10 µM [1] [%] | IC50 ([2]; read-out: pIC50 (converted)) [nM] | IC50 [3] [nM] | Selectivity ratio (Rattus norvegicus) | IC50 ([2]; read-out: IC50) [nM] |
| --- | --- | --- | --- | --- | --- |
| CNCc1cc(=O)oc2cc(OCc3cccc(Br)c3)ccc12 | 40 | 11 |  |  |  |
| CCCCNCc1cc(=O)oc2cc(OCc3cccc(Cl)c3)ccc12 | 1.1 | 447 |  |  |  |
| CCCOc1cc(=O)oc2cc(OCc3cccc(F)c3)ccc12 | 12 | 407 |  |  |  |
| COc1cc(=O)oc2cc(OCc3ccccc3)ccc12 | 22 | 100 |  |  |  |
| CCOc1cc(=O)oc2cc(OCc3cccc(Cl)c3)ccc12 | 2 | 115 |  |  |  |
| Cc1cc(=O)oc2cc(OCc3cccc(Cl)c3)ccc12 |  | 7.41 | 5250 |  |  |
| O=c1cc(CN2CCCC2)c2ccc(OCc3cccc(Cl)c3)cc2o1 | 16 | 1700 |  |  |  |
| O=c1cc(CO)c2ccc(OCc3cccc(Cl)c3)cc2o1 |  | 5.25 | 10200 |  |  |
| CCCNCc1cc(=O)oc2cc(OCc3cccc(Cl)c3)ccc12 | 3.2 | 204 |  |  |  |
| COc1cc(=O)oc2cc(OCc3cccc(Br)c3)ccc12 | 27 | 5.75 |  |  |  |
| CC(C)Oc1cc(=O)oc2cc(OCc3cccc(Cl)c3)ccc12 | 3 | 24500 |  |  |  |
| O=c1cc(Oc2ccccc2)c2ccc(OCc3cccc(Cl)c3)cc2o1 | 0 | 4070 |  |  |  |
| CN(C)Cc1cc(=O)oc2cc(OCc3cccc(Cl)c3)ccc12 | 5.7 |  |  |  |  |
| CCCOc1cc(=O)oc2cc(OCc3ccccc3)ccc12 | 0 | 575 |  |  |  |
| CCOC(=O)c1cc(=O)oc2cc(OCc3cccc(Cl)c3)ccc12 | 4.4 | 417 |  |  |  |
| O=c1cc(Cl)c2ccc(OCc3cccc(Cl)c3)cc2o1 |  | 20.9 | 8910 |  |  |
| CSCOc1cc(=O)oc2cc(OCc3cccc(Cl)c3)ccc12 | 8.6 | 316 |  |  |  |
| CCCOc1cc(=O)oc2cc(OCc3cccc(Cl)c3)ccc12 | 5.3 | 61.7 |  |  |  |
| O=c1cc(O)c2ccc(OCc3cccc(Cl)c3)cc2o1 | 6 | 479 |  |  |  |
